In ChEMBL document CHEMBL1909618, “Non-steroidal dissociated glucocorticoid agonists: indoles as A-ring mimetics and function-regulating pharmacophores” (Bioorg Med Chem Lett, 2011):

Assays:
Glucocorticoid receptor [1] = molecular target: T1, Glucocorticoid receptor (Homo sapiens, UniProt P04150); assay: Displacement of tetramethylrhodamine-labeled Dexamethasone from human recombinant glucocorticoid receptor expressed in baculovirus infected insect cells by fluorescence polarization assay
T1 sequence (P04150 whole entry): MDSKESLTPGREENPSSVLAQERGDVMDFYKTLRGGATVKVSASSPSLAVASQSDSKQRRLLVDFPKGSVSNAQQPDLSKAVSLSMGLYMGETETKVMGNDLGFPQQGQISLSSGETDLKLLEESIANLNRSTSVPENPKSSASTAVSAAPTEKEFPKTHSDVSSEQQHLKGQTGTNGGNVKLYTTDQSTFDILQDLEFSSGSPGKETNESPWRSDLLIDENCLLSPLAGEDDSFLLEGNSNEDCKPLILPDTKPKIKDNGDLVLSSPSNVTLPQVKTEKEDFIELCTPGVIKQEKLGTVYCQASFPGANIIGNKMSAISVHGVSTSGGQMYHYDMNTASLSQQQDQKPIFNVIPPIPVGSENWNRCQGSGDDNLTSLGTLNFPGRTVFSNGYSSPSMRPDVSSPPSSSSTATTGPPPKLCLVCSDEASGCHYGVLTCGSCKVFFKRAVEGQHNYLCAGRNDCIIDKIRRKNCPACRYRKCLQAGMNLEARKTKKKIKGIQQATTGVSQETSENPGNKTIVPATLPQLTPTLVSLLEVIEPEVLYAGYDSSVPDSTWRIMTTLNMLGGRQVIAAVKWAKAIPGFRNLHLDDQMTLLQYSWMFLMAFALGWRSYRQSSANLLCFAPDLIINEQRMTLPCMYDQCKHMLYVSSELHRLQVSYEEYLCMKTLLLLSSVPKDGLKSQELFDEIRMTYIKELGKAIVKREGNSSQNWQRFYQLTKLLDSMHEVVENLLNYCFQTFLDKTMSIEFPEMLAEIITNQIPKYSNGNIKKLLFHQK

[2] = molecular target: T2, Glucocorticoid receptor (Homo sapiens) (UniProt P04150); assay: Agonist activity at glucocorticoid receptor in HFF assessed as inhibition of IL1-induced IL-6 production after 18 to 24 hrs relative to Dexamethasone; type: functional
T2 sequence (whole entry): T1 sequence (P04150 whole entry)
Summary of the method: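 Human foreskin fibroblasts stimulated with IL-1 (1 ng/mL) in the presence of test compound, incubated at 37 °C for 18–24 h. IL-6 in the culture medium was quantified by electrochemiluminescence, DELFIA or ELISA. IC50 and % maximal efficacy were reported.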

Glucocorticoid receptor [3] = molecular target: T1, Glucocorticoid receptor; assay: Transactivation activity of glucocorticoid receptor in HFF assessed as induction of aromatase activity by measuring beta-estradiol activity after 18 to 24 hrs by ELISA
Progesterone receptor = molecular target: T3, Progesterone receptor (Homo sapiens, UniProt P06401); assay: Displacement of tetramethylrhodamine-labeled RU-486 from human recombinant progesterone receptor expressed in baculovirus infected insect cells by fluorescence polarization assay
T3 sequence (P06401 whole entry): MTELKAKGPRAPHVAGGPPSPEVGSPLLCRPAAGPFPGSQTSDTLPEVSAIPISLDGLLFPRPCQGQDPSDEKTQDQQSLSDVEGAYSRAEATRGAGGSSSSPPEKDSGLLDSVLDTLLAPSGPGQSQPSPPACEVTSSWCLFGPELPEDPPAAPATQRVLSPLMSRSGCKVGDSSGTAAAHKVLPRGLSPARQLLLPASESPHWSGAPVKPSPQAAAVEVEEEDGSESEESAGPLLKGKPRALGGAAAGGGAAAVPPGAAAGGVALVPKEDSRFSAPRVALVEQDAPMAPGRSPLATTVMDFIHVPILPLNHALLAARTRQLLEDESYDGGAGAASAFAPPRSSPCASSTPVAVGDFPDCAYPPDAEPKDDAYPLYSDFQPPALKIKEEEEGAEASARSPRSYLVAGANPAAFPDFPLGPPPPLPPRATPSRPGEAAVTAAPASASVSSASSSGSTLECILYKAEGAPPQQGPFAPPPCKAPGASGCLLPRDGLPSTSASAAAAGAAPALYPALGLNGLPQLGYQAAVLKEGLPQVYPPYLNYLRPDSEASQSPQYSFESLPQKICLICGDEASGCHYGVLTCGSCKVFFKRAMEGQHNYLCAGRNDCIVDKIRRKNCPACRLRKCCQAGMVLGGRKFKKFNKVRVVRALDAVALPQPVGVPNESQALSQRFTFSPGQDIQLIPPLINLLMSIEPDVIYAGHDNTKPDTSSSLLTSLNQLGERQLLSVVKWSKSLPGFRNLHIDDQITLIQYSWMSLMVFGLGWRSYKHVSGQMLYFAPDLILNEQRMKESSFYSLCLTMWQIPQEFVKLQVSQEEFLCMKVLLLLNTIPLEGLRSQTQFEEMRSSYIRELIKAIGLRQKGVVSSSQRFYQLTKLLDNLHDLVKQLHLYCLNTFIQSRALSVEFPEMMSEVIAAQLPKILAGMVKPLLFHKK
Summary of the method: (§1)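 Fluorescence polarization competition assays with recombinant human receptors in lysates of baculovirus-infected insect cells. Reactions contained 1% DMSO and ran 1 h at room temperature.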

Glucocorticoid receptor [4] = molecular target: T1, Glucocorticoid receptor; assay: Agonist activity at glucocorticoid receptor in HFF assessed as inhibition of IL1-induced IL-6 production after 18 to 24 hrs; type: functional
[5] = molecular target: T2, Glucocorticoid receptor (Homo sapiens); assay: Transactivation activity of glucocorticoid receptor in HFF assessed as induction of aromatase activity by measuring beta-estradiol activity after 18 to 24 hrs by ELISA relative to Dexamethasone
[6] = molecular target: T4, Mineralocorticoid receptor (Homo sapiens, UniProt P08235); assay: Displacement of tetramethylrhodamine-labeled Dexamethasone from human recombinant mineralocorticoid receptor expressed in baculovirus infected insect cells by fluorescence polarization assay; summary of the method: as §1
T4 sequence (P08235 whole entry): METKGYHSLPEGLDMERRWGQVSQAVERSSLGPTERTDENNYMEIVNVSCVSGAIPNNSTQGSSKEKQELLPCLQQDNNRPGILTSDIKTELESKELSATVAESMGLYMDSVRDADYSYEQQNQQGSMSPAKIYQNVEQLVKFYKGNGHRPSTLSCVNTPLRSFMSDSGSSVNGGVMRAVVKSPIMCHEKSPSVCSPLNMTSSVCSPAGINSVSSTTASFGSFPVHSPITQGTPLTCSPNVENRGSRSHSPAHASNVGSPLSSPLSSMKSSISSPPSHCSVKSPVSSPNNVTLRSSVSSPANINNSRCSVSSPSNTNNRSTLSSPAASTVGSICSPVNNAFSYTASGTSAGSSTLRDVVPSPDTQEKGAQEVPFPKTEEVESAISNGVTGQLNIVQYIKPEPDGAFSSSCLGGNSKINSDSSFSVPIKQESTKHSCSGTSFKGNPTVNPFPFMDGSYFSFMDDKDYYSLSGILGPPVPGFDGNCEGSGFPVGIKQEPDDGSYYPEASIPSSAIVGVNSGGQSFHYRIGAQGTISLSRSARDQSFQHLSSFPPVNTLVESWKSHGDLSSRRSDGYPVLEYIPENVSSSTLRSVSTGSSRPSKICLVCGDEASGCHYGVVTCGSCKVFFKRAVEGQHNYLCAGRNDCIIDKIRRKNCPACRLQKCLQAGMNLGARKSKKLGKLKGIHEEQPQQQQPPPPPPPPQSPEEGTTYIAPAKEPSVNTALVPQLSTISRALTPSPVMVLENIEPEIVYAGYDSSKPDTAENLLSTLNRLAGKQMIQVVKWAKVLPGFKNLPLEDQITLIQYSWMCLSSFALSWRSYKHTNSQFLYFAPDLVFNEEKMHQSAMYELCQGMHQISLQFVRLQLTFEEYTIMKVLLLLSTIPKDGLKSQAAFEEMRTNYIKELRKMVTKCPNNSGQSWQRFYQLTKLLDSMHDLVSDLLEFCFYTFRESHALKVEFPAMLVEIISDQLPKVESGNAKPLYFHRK

| Structure (SMILES) | IC50 (Glucocorticoid receptor [1]) | Efficacy [2] | EC50 (Glucocorticoid receptor [3]; read-out: EC50) | IC50 (Progesterone receptor) | IC50 (Glucocorticoid receptor [4]) | Efficacy [5] | IC50 [6] | EC50 (Glucocorticoid receptor [3]) |
| --- | --- | --- | --- | --- | --- | --- | --- | --- |
| CC(C)(C[C@](O)(Cc1cc2ccc(C#N)cc2[nH]1)C(F)(F)F)c1cc(S(C)(=O)=O)cc2c1OCC2 | 405 nM |  |  | 1400 nM |  |  | 405 nM |  |
| COc1ccc(F)cc1C(C)(C)CC(O)(Cc1cc2cccc(F)c2[nH]1)C(F)(F)F (racemic) | 15 nM | 75% | 473 nM | 930 nM | 36 nM | 89% | 435 nM |  |
| COc1ccc(F)cc1C(C)(C)CC(O)(Cc1cc2cccc(C(F)(F)F)c2[nH]1)C(F)(F)F (racemic) | 120 nM |  | > 2000 nM | 1750 nM | > 2000 nM |  | 1650 nM |  |
| COc1ccc(F)cc1C(C)(C)CC(O)(Cc1cc2cccc(C#N)c2[nH]1)C(F)(F)F (racemic) | 27 nM | 30% | > 2000 nM | > 2000 nM | > 2000 nM |  | 1420 nM |  |
| COc1ccc(F)cc1C(C)(C)CC(O)(Cc1cc2c(C(F)(F)F)cccc2[nH]1)C(F)(F)F (racemic) | 160 nM | 70% |  | > 2000 nM | 290 nM | 30% | > 2000 nM | Not Active |
| CC(C)(CC(O)(Cc1cc2ccccc2[nH]1)C(F)(F)F)c1cccc2c1OCC2 (racemic) | 19 nM | 83% | 311 nM | 225 nM | 10 nM | 103% | 400 nM |  |
| CC(C)(CC(O)(Cc1cc2ccccc2[nH]1)C(F)(F)F)c1cc(F)cc2c1OCC2 (racemic) | 8 nM | 90% | 125 nM | 255 nM | 21 nM | 98% | 265 nM |  |
| Cc1cc2c(c(C(C)(C)CC(O)(Cc3cc4ccccc4[nH]3)C(F)(F)F)c1)OCC2 (racemic) | 10 nM | 95% | 16 nM | 145 nM | 7 nM | 105% | 240 nM |  |
| CC(C)(CC(O)(Cc1cc2ccccc2[nH]1)C(F)(F)F)c1cc(Br)cc2c1OCC2 (racemic) | 32 nM | 88% | 45 nM | 415 nM | 16 nM | 99% | 585 nM |  |
| C[C@@H]1C[C@H]2[C@@H]3CCC4=CC(=O)C=C[C@]4(C)[C@@]3(F)[C@@H](O)C[C@]2(C)[C@@]1(O)C(=O)CO [DEXAMETHASONE] |  |  |  | > 2000 nM |  |  |  |  |

Next, values leading:

| IC50 (Glucocorticoid receptor [1]) | Efficacy [2] | EC50 (Glucocorticoid receptor [3]; read-out: EC50) | IC50 (Progesterone receptor) | IC50 (Glucocorticoid receptor [4]) | Efficacy [5] | IC50 [6] | EC50 (Glucocorticoid receptor [3]) | Structure (SMILES) |
| --- | --- | --- | --- | --- | --- | --- | --- | --- |
| > 2000 nM | 20% | > 2000 nM | 1200 nM | > 2000 nM | 20% | 1100 nM |  | COc1ccc(F)cc1C(C)(C)C[C@](O)(Cc1cc2ccccc2[nH]1)C(F)(F)F |
| 56 nM | 26% | > 2000 nM | 1450 nM | > 2000 nM | 26% | 1040 nM |  | COc1ccc(F)cc1C(C)(C)CC(O)(Cc1cc2cccc(C)c2[nH]1)C(F)(F)F (racemic) |
| 30 nM | 91% | 9 nM | 350 nM | 6 nM | 110% | 415 nM |  | COc1ccc(F)cc1C(C)(C)CC(O)(Cc1cc2c(C)cccc2[nH]1)C(F)(F)F (racemic) |
| 24 nM | 84% | 94 nM | 405 nM | 78 nM | 98% | 405 nM |  | COc1ccc(F)cc1C(C)(C)CC(O)(Cc1cc2cc(F)ccc2[nH]1)C(F)(F)F (racemic) |
| 66 nM | 86% | 230 nM | 1800 nM | 113 nM | 104% | 1250 nM |  | COc1ccc(F)cc1C(C)(C)CC(O)(Cc1cc2cc(C)ccc2[nH]1)C(F)(F)F (racemic) |
| 290 nM | 77% | 640 nM | > 2000 nM | 191 nM | 65% | > 2000 nM |  | COc1ccc(F)cc1C(C)(C)CC(O)(Cc1cc2cc(C(F)(F)F)ccc2[nH]1)C(F)(F)F (racemic) |
| 30 nM | 94% | 33 nM | 265 nM | 29 nM | 84% | 350 nM |  | COc1ccc(F)cc1C(C)(C)CC(O)(Cc1cc2ccc(F)cc2[nH]1)C(F)(F)F (racemic) |
| 38 nM | 60% | 976 nM | 1250 nM | 334 nM | 70% | 720 nM |  | COc1ccc(F)cc1C(C)(C)CC(O)(Cc1cc2ccc(C)cc2[nH]1)C(F)(F)F (racemic) |
| 77 nM |  | > 2000 nM | 1600 nM | > 2000 nM |  | 910 nM |  | COc1ccc(F)cc1C(C)(C)CC(O)(Cc1cc2ccc(C(F)(F)F)cc2[nH]1)C(F)(F)F (racemic) |
